PfHsp90 yeast 2 – inhibits growth of yeast expressing Plasmodium falciparum Hsp90; S. cerevisiae expressing PfHsp90, BacTiter-Glo ATP, 48 h; yeast lacking PDR1 and PDR3 efflux regulators; inhibition, % at 9.4 µM; 310,000 tested, 0.32% active; AID 504621;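 active = every replicate shows inhibition above about 80%, whatever the replicate mean, limit read from the data; inconclusive = mean inhibition reaches the set limit but some replicate falls short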;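 note: 0% = DMSO neutral controls and 100% = 20 µM radicicol positive controls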
Glyco luc inh – N-linked glycosylation inhibition; D54 ERlucT glycosylation luciferase reporter, 24 h; percent of 100 nM tunicamycin response; reporter increase, % at 12.5 µM; 360,000 tested, 0.23% active;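 active = mean luciferase reporter signal, scaled so untreated is 0 and the glycosylation-blocking control 100, at or above a set limit in every replicate; inconclusive = mean reaches the limit but not every replicate does; inactive = mean below the limit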;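 note: luciferase carries N-glycosylation sites so blocking glycosylation raises the light; 0% = median of neutral control wells and 100% = median of 100 nM tunicamycin wells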
Rtt109 HAT inh – blocks Candida albicans Rtt109/Vps75 acetyltransferase activity; Q5AAJ8; purified Rtt109/Vps75, ThioGlo CoA-SH fluorescence, 4 h; inhibition, % at 34.9 µM; 330,000 tested, 0.16% active; AID 540336;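 active = inhibition of at least 50% in every replicate; inconclusive = best replicate reaches 50% inhibition but some replicates fall short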
Target sequence (Q5AAJ8 whole entry, looked up): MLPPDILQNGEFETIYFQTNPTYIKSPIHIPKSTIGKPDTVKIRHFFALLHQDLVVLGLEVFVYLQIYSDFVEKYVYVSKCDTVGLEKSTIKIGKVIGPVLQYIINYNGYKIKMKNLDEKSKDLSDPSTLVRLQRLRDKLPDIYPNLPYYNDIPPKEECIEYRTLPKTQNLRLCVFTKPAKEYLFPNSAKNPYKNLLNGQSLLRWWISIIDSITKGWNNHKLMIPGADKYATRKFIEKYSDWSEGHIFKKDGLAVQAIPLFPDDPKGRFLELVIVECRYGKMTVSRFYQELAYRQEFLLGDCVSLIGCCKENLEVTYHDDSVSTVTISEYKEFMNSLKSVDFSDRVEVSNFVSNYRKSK
Arrestin-AP2 inh – inhibitors of human beta-arrestin and AP2 interaction. AID 504490. FITC-arrestin peptide / GST-AP2 beads, flow cytometry; AP2 beta2 appendage carries R879A mutation. inhibition, % at 10 µM. 340,000 tested, 0.31% active;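 active = inhibition above a set limit, near 3 SD of compounds lacking own fluorescence, cut at about 54% in these data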;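 note: plate controls were DMSO wells for no effect and 5 µM unlabelled arrestin peptide for full effect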
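Material – GST-tagged AP2 beta2-adaptin appendage (R879A) on 4 µm glutathione beads · Probe or stimulus – fluorescein-tagged arrestin peptide at 50 nM final · Timing – 12 min plus 1 h, RT · Detection – bead flow cytometry, FITC channel · Read-out basis – inhibition as reduced fluorescein signal on beads, percent · Medium – PBS plus Tween 20 (0.05%) and BSA (0.1%)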
Env fusion inh – inhibitors of HIV Env-mediated cell fusion; inhibition, % at 12.3 µM; HeLa-JRFL Env/CEM21 cell fusion, luciferase; 360,000 tested, 1.1% active;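 active = mean replicate inhibition score of at least 50 and every replicate individually at or above 50; inconclusive = only one of the two criteria met; inactive = mean below 50 and not all replicates reaching 50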;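 note: 0% = plate neutral controls and 100% = maraviroc near 300 nM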
PAX8 inh HTS – PAX8 transcriptional activity inhibition | RMG-I TPO-luciferase reporter, SteadyGlo, 24 h | inhibition, % at 12.6 µM | 360,000 tested, 1.2% active | AID 652154;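 active = mean replicate inhibition at least 60% with every replicate also reaching 60%; inconclusive = only one of the two criteria is met; inactive = mean below 60% and not all replicates reaching 60%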;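 note: luciferase light reporting Pax8 driven TPO promoter activity; plate controls were median of neutral control wells for no effect and mitoxantrone controls for full effect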
* hit, by the source's call; i = inactive; ? = inconclusive; . = no result shown; ! = not confirmed by another sample; [ ] = another dose, or the depositor's remark. In the library only some 2.3% were active in any assay of this set; here they are far more common.

SMILES	PfHsp90 yeast 2	Glyco luc inh	Rtt109 HAT inh	Arrestin-AP2 inh	Env fusion inh	PAX8 inh HTS
COc1ccccc1-c1ccc2c(c1)[C@H]1[C@H](CCN1C(=O)C1CCCCC1)[C@@H](CO)N2	.	.	.	.	.	90.2*
COc1ccc(NS(=O)(=O)c2ccc(C)cc2)c([N+](=O)[O-])c1	-22.0	-0.9	-4.2	-3.8	16.2	-3.7
COCC(C)n1c(-c2ccc3c(c2)NC(=O)CO3)csc1=Nc1ccc(OC(F)F)cc1 (stereo not drawn)	14.3	-8.5	1.4	2.6	83.2*!	42.6
COc1ccc(Nc2nc(N)nc(CN3CCOCC3)n2)cc1	-22.5	-0.3	3.6	1.1	.	.
CCN(CC)c1ccc2nc3ccccc3[n+](CC)c2c1	29.2	-6.3	7.9	4.4	.	.
CN(C)CC1CCC/C(=C\c2ccc(OC(=O)/C=C/c3ccccc3)cc2)C1=O (stereo not drawn)	-12.6	5.0	-4.1	-2.5	-27.1	.
O=C(Nc1ccc2nc(-c3ccccc3)[nH]c2c1)c1cccs1	-26.1	0.9	-2.3	-0.2	.	.
CCC(=O)Nc1ccc2c(c1)OC[C@H](C)N(C(=O)NC(C)C)C[C@H](C)[C@@H](OC)CN(C)C2=O	.	.	.	.	-3.8[16.7 µM]	.
Cc1cc(NC(=O)CS(=O)(=O)c2cn(Cc3ccccc3Cl)c3ccccc23)no1	-30.4	0.6	3.3	5.0	89.9*	.
CCCNC(=O)N(C)C[C@H]1Oc2ncc(-c3cccc(C#N)c3)cc2C(=O)N([C@H](C)CO)C[C@H]1C	.	.	.	.	8.9[16.7 µM]	-5.3
COc1ccccc1/C=N/NC(=O)c1cc2c(OC)c(OC)ccc2[nH]1	0.4	33.8*	0.0	-14.1	-139.5	18.7
Cc1ccc(CSCCNC(=O)CN(c2cccc([N+](=O)[O-])c2)S(C)(=O)=O)cc1	-23.1	-2.5	2.8	-7.4	55.1*	3.9
Cc1[nH]c(C)c(C(=O)/C=C/c2ccc([N+](=O)[O-])cc2)c1C	8.3	42.1*	-0.5	-12.2	-53.6	2.0
CN(C)C(=O)c1cccc(-c2ccc3c(c2)[C@@H]2[C@@H](CCN2C(=O)Cc2ccncc2)[C@@H](CO)N3)c1	.	.	.	.	.	-39.2
CC(C)(C)NC(=O)CON=C1c2ccccc2-c2ccccc21	-34.8	-8.3	-5.2	2.9	5.3	36.1
CC12CCC(=O)N1C(C(=O)NNC(=O)COc1ccc(Br)cc1)CS2 (stereo not drawn)	-4.3	0.0	-1.5	27.9	1.1	-7.9
CC[C@]1(C(=O)OC)[C@H]2C(=O)N(Cc3ccccc3)C(=O)[C@H]2[C@H]2CN=C(SCC(=O)c3ccccc3)N21	3.8	3.0	3.4	2.3	72.0*	-19.5
CNC(=O)C[C@@H]1CC[C@H]2[C@H](COc3ccc(NC(=O)Cc4cccs4)cc3C(=O)N2C)O1	.	.	.	.	-7.8[16.7 µM]	0.9
CN(C)CCC(=O)N1C/C(=C/c2ccccc2)C(=O)/C(=C\c2ccccc2)C1	-0.4	-14.4	-1.2	-3.1	75.3*	.
CC=Cc1ccc2n(c1=O)C[C@@H]1[C@@H](CO)[C@H](C(=O)Nc3ccc(-c4ccccc4)cc3)[C@H]2N1CC (mixture of isomers)	.	.	.	.	.	9.1
COc1ccc(S(=O)(=O)N(C)C[C@@H]2OCCCC[C@H](C)Oc3ccc(NS(=O)(=O)c4ccccc4)cc3C(=O)N([C@H](C)CO)C[C@H]2C)cc1	.	.	.	.	-43.5[16.7 µM]	75.9*
O=c1c(O)cccc2cc(O)c(O)c(O)c12	-110.2	2.9	?	39.5	56.1*	41.1
CCC(=O)Nc1ccc2c(c1)OC[C@@H](C)N(C(=O)C1CC1)C[C@@H](C)[C@H](OC)CN(C)C2=O	.	.	.	.	9.2[16.7 µM]	.
COc1cc2c(cc1OC)C(c1ccccc1)N(C(=O)c1ccccc1)CC2 (stereo not drawn)	-6.7	33.6*	-4.0	-7.4	-60.0	-5.0
COc1ccc2sc3cccc(NCCN(C)C)c3c(=O)c2c1	.	139.7*	.	.	13.4	-38.0
SMILES	PfHsp90 yeast 2	Glyco luc inh	Rtt109 HAT inh	Arrestin-AP2 inh	Env fusion inh	PAX8 inh HTS
C[C@@H]1CN([C@H](C)CO)C(=O)Cc2cc(NC(=O)Nc3ccc4c(c3)OCO4)ccc2O[C@@H]1CN(C)S(=O)(=O)c1ccccc1	.	.	.	.	-28.4[16.7 µM]	.
CC(=O)Nc1nnc(CCN2CCCCC2)s1	4.7	0.6	.	-6.7	-52.3	.
C=CCNC(=O)[C@H]1[C@@H]2C(=O)O[C@@H](c3ccccc3)[C@@H](c3ccccc3)N2[C@@H](c2ccccc2OCCO)[C@]12C(=O)N(C(=O)OCCOC)c1ccccc12	.	.	.	.	-489.1[16.7 µM]	81.7*
O=C(c1ccccc1)N(C(=O)c1ccccc1)c1ncnc2c1C(c1ccccc1)c1c(ccc3ccccc13)O2 (stereo not drawn)	1.9	7.3	-6.9	9.2	-29.5	71.9*
CCOC(=O)[C@]12CCC=C1N(Cc1ccccc1)C(=O)[C@H](CC(=O)NCC13CC4CC(CC(C4)C1)C3)C2	.	.	.	.	63.9*	10.8
CC(C)CC#Cc1ccc2c(c1)O[C@H](CN(C)Cc1ccc(C(=O)O)cc1)[C@@H](C)CN([C@H](C)CO)S2(=O)=O	.	.	.	.	15.4[16.7 µM]	79.7*
COc1cccc(CNC(=O)C[C@@H]2C=C[C@H](NC(=O)C3CCC3)[C@H](CO)O2)c1	.	.	.	.	65.1*[16.7 µM]	-16.8
O=C(Nc1ccc2nc3n(c(=O)c2c1)CCCCC3)c1c(F)ccc([N+](=O)[O-])c1F	19.3	-25.1	-11.7	-12.3	14.6	71.7*
Cc1ccccc1NC(=S)N(Cc1ccccn1)Cc1ccccc1Cl	-4.0	-3.6	4.1	-27.7	-9.4	-4.3
O=C(C[C@H]1C[C@@H]2c3cc(NC(=O)C4CCOCC4)ccc3O[C@@H]2[C@@H](CO)O1)NCc1ccc(Oc2ccccc2)cc1	.	.	.	.	-14.7[16.7 µM]	77.9*
O=C(CCNC(=O)c1ccc(Br)cc1)NNC(=O)COc1ccccc1F	3.1	0.9	3.3	12.7	73.5*	10.6
Cc1nc(-c2ccc(NC(=O)c3ccco3)cc2)cs1	51.2	-20.7	7.1	2.3	27.8	87.5*
COc1ccc(C(CC(=O)Nc2cc([N+](=O)[O-])ccc2OC)c2ccccc2)cc1 (stereo not drawn)	8.7	-2.1	3.3	16.4	78.9*	37.8
Cc1ccc(-c2csc3ncnc(SCC(=O)c4ccc5c(c4)OCCO5)c23)cc1	6.1	0.5	-0.3	-2.8	.	.
CC(C)CC(=O)N1CC=CC[C@@H](c2ccc(Cl)cc2)N(Cc2ccc(Cl)cc2)C(=O)[C@@H]1Cc1ccccc1	0.1	-8.4	-0.2	-0.8	75.6*	-0.8
Nc1nc(Cl)cc(N2CCCC2)n1	1.3	2.1	1.5	-7.8	1.9	5.0
Cc1ccc(CN2CCc3[nH]c(=S)[nH]c(=O)c3C2)cc1	-1.0	2.3	-3.4	4.9	10.6	16.0
Oc1c(Br)cc(Br)cc1C=NCc1ccccc1	95.8*	-0.6	-6.6	-7.1	9.1	-8.5
COc1ccc(-c2cc(C(=O)NCC(c3ccccc3)N(C)C)c3ccccc3n2)cc1OC (stereo not drawn)	-19.2	29.5*	-4.9	15.1	-83.4	16.5
